Measurements taken from ChEMBL document CHEMBL1681779, “Design, synthesis and docking study of 5-amino substituted indeno[1,2-c]isoquinolines as novel topoisomerase I inhibitors” (Bioorg Med Chem, 2011).
Calls of active or inactive are those of the source. The rule behind the calls is not given here.

What was measured:
Col2 = test: Cytotoxicity against human Col2 cells by sulforhodamine B assay
A549 = test: Cytotoxicity against human A549 cells by sulforhodamine B assay
SNU-638 = test: Cytotoxicity against human SNU638 cells by sulforhodamine B assay
HT-1080 = test: Cytotoxicity against human HT1080 cells by sulforhodamine B assay
[1] = biological target: T1, DNA topoisomerase 1 (Homo sapiens) (UniProt P11387); test: Inhibition of DNA topoisomerase 1-mediated supercoiled DNA relaxation at 0.1 mg/mL by agarose gel electrophoresis
T1 sequence (whole entry): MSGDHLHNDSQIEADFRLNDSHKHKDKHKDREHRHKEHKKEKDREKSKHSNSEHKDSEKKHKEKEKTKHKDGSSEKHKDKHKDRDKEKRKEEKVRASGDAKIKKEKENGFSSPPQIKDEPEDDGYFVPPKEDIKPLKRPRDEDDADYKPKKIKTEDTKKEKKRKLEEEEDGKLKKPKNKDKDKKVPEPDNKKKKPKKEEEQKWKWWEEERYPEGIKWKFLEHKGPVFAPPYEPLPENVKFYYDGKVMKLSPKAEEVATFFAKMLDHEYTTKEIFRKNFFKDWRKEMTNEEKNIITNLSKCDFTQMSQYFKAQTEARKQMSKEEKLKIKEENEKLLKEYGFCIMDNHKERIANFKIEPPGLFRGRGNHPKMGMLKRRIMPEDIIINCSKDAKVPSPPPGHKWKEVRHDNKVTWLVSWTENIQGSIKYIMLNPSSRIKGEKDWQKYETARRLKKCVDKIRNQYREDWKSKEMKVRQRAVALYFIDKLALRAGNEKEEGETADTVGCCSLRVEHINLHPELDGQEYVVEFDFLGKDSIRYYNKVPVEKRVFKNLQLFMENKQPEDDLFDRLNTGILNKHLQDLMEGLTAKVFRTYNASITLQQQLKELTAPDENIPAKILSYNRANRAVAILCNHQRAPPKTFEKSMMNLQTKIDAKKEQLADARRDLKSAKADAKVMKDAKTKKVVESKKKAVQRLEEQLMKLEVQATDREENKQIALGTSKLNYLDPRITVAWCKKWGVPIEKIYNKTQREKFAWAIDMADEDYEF
Method in brief: (§1)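 Relaxation assay with 500 ng supercoiled pBR322 DNA as substrate and 1 unit topo I. Reactions were run with or without compound, with camptothecin as reference, for 30 min at 37 °C.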

HL-60 = test: Cytotoxicity against human HL60 cells by MTT assay; format: functional, cell-based
[2] = biological target: T1, DNA topoisomerase 1 (Homo sapiens); test: Inhibition of DNA topoisomerase 1 relative to 0.1 uM camptothecin
Method in brief: as §1

SK-MEL-2 = test: Cytotoxicity against human SK-MEL-2 cells at 0.001 mg/ml; format: functional, cell-based

SMILES | IC50 (Col2) | IC50 (A549) | IC50 (SNU-638) | IC50 (HT-1080) | inhibition [1] | IC50 (HL-60) | inhibition [2] | Activity (SK-MEL-2)
CCN1CCN(c2nc3c(c4ccccc24)Cc2ccccc2-3)CC1 | 7.74 µM | 8.19 µM | 3.25 µM | 19 µM | Active | 9.98 µM | – | –
CN1CCN(c2nc3c(c4ccccc24)C(=O)c2ccccc2-3)CC1 | 7.77 µM | 8.19 µM | 7.98 µM | 5.36 µM | Active | 6.35 µM | Active | –
CCCCNc1nc2c(c3ccccc13)C(=O)c1ccccc1-2 | > 100 µM | > 100 µM | > 100 µM | 48.2 µM | – | > 100 µM | – | –
NCCNc1nc2c(c3ccccc13)C(=O)c1ccccc1-2 | 1.43 µM | 0.85 µM | 1.68 µM | 9.6 µM | – | 10.4 µM | Active | –
CN1CCN(c2nc3c(c4ccccc24)C(C)(O)c2ccccc2-3)CC1 (stereo unspecified) | 58 µM | 92.5 µM | 58.2 µM | 22.2 µM | – | 79.9 µM | – | –
OC1c2ccccc2-c2nc(N3CCOCC3)c3ccccc3c21 (stereo unspecified) | > 100 µM | 93.3 µM | > 100 µM | > 100 µM | – | 99.2 µM | – | –
CCCCCCC1(O)c2ccccc2-c2nc(N3CCN(C)CC3)c3ccccc3c21 (stereo unspecified) | 6.24 µM | 7.21 µM | 12.4 µM | 2.57 µM | – | 8.55 µM | Active | –
CN1CCCN(c2nc3c(c4ccccc24)Cc2ccccc2-3)CC1 | 2.13 µM | 5.46 µM | 8.24 µM | 0.25 µM | Active | 3.33 µM | – | –
O=C1c2ccccc2-c2nc(N3CCNCC3)c3ccccc3c21 | 7.99 µM | 8.52 µM | 8.25 µM | 2.01 µM | Active | 4.68 µM | Active | –
CN1CCN(c2nc3c(c4ccccc24)C(O)c2ccccc2-3)CC1 (stereo unspecified) | 28.3 µM | 18.1 µM | 9.01 µM | 4.87 µM | – | 13.4 µM | – | –
CC(=O)OC1c2ccccc2-c2nc(N3CCOCC3)c3ccccc3c21 (stereo unspecified) | 7.87 µM | 8.3 µM | 6.99 µM | 58.3 µM | – | 15.9 µM | – | –
CC1c2ccccc2-c2c1c1ccccc1c(=O)n2C (stereo unspecified) | – | – | – | – | – | – | – | Active
CCN1CCN(c2nc3c(c4ccccc24)C(O)c2ccccc2-3)CC1 (stereo unspecified) | 19.2 µM | 20.9 µM | 18.9 µM | 8.66 µM | – | 29.4 µM | – | –
O=C1c2ccccc2-c2nc(N3CCOCC3)c3ccccc3c21 | 96.9 µM | > 100 µM | > 100 µM | 69.2 µM | – | > 100 µM | – | –
c1ccc2c(c1)Cc1c-2nc(N2CCOCC2)c2ccccc12 | 4.42 µM | 5.69 µM | 2.58 µM | 1.24 µM | Active | 8.65 µM | – | –
CN1CCCN(c2nc3c(c4ccccc24)C(=O)c2ccccc2-3)CC1 | 0.27 µM | 1.05 µM | 1.36 µM | 0.54 µM | Active | 1.28 µM | Active | –
CCCCNc1nc2c(c3ccccc13)Cc1ccccc1-2 | 75.2 µM | 27.7 µM | 22.2 µM | 4.39 µM | Active | 19.6 µM | – | –
CN1CCN(c2nc3c(c4ccccc24)Cc2ccccc2-3)CC1 | 10.1 µM | 11.4 µM | 19.8 µM | 3.85 µM | Active | 5.87 µM | – | –
CCN1CCN(c2nc3c(c4ccccc24)C(=O)c2ccccc2-3)CC1 | 6.45 µM | 7.1 µM | 5.85 µM | 1.23 µM | Active | 4.21 µM | Active | –
